Entries after “also recorded” stand apart in the source; their conditions may differ.
Key:
[1] = Single-dose pharmacokinetics of apixaban in plasma and urine; format: in vivo, human; details: for dose proportionality of exposure: Japanese and Caucasian; for CL renal / half-life: male, human, oral; for CL renal: plasma and urine, renal clearance; for half-life: plasma
clotting time (INR) = assay: International normalized ratio; format: in vivo, human; details: 50 mg dose, Japanese and Caucasian
clotting time (aPTT) = assay: Activated partial thromboplastin time; format: in vivo, human; details: 50 mg dose
clotting time (mPT) = assay: Modified prothrombin time; format: in vivo, human; details: 50 mg single dose, Japanese and Caucasian
thrombin generation = assay: Ex vivo thrombin generation; format: in vivo, human; details: after apixaban administration, greatest change
Method in brief: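 For thrombin generation, the same dosing design applied, with platelet-poor plasma (double centrifugation, 2,500 g, 4°C) sampled 3, 6, 12 and 24 h postdose. Thrombin over time came from cleavage of a slow-reacting fluorogenic substrate against a paired calibration sample. Lag time, time to peak, peak thrombin and endogenous thrombin potential were derived from the curve and summarised as % change from baseline by group, dose and time.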

[2] = tested on: clotting times and thrombin generation; assay: Time course of pharmacodynamic measures; format: in vivo, human
[3] = Safety and tolerability assessment; format: in vivo, human; details: for bleeding time: same subject
Method in brief: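 Subjects stayed in clinic ≥72 h per period and avoided alcohol, grapefruit, caffeine and fecal-occult-interfering foods up to Day 4. Safety was assessed by adverse-event review (MedDRA v8.1, by organ class, ethnic group and dose), vital signs, ECGs, physical exams, serum chemistry, liver function, blood counts, urinalysis, fecal occult blood and template-device bleeding time.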

[4] = patients with atrial fibrillation, population PK; cited from earlier work

SMILES: COc1ccc(-n2nc(C(N)=O)c3c2C(=O)N(c2ccc(N4CCCCC4=O)cc2)CC3)cc1 [apixaban, 1-(4-methoxyphenyl)-7-oxo-6-(4-(2-oxopiperidin-1-yl)phenyl)-4,5,6,7-tetrahydro-1H-pyrazolo[3,4-c]pyridine-3-carboxamide]
- AUC values lower in Japanese than in Caucasian subjects ([1]; 50 mg dose): 20%–22%
- dose proportionality of exposure ([1]; 2.5–10 mg dose range): increased the dose proportionally up to 10 mg; also recorded: increased in proportion to dose
- point estimates and 95% CIs for dose proportionality parameter b ([1]; Cmax and AUC, both Japanese and Caucasian subjects, 2.5–50 mg): < 1
- dose proportionality of exposure ([1]; across the 2.5–50 mg dose range): less than proportional to dose
- CL renal ([1]; Caucasian subjects, across doses): 13.3 mL/min
- CL renal ([1]; Japanese subjects, across doses): 18.3 mL/min
- half-life ([1]; mean T1/2 values across doses, Caucasian subjects, 2.5–50 mg): 8.9 to 16.1 h
- half-life ([1]; mean T1/2 values across doses, Japanese subjects, 2.5–50 mg): 6.1 to 8.5 h
- half-life ([1]; mean half-life, Caucasian subjects, across doses): ~13 h
- half-life ([1]; mean half-life, Japanese subjects, across doses): ~8 h
- INR, increase from baseline (clotting time (INR)): 50%–64%
- aPTT, mean maximum increase from baseline (clotting time (aPTT)): ~ 25%
- mPT, mean maximum increase from baseline (clotting time (mPT)): 226%–229%
- ETP, decrease from baseline (thrombin generation): 49%
- LAG, increase from baseline (up to) (thrombin generation): approximately 178%
- PEAK, decrease from baseline (thrombin generation): 86%
- TTP, increase from baseline (up to) (thrombin generation): ~142%
- duration of pharmacodynamic effects ([2]; 25 and 50 mg dose panels): > 24 h
- time for which changes in TG parameters and mPT were evident ([2]; after apixaban administration): ≥ 12 h
- time until changes in pharmacodynamic measures were evident ([2]; after apixaban administration, Japanese and Caucasian): ≤ 30 min
- time to nearing baseline values of pharmacodynamic measures ([2]; doses ≤10 mg): 12 to 24 h
- time of peak values of pharmacodynamic measures ([2]; postdose): approximately 3 h
- headache, number of subjects ([3]; Caucasian subjects who received apixaban): five
- subjects reporting AEs ([3]; Caucasian subjects who received apixaban (11)): 91.7%
- subjects reporting AEs ([3]; Japanese subjects who received apixaban (five)): 41.7%
- intensity of reported AEs ([3]; all reported AEs): mild or moderate
- safety and tolerability ([3]; ascending single oral doses 2.5–50 mg, Japanese and Caucasian healthy subjects): safe and well tolerated
- changes in vital signs or ECGs ([3]; either group): no clinically relevant changes
- bleeding time ([3]; 3.5 h after the 50 mg dose): 30 min
- bleeding time ([3]; by 12 h after the 50 mg dose): 9 min
- total number of AEs reported ([3]; subjects who received apixaban (12 Japanese, 12 Caucasian)): 32
- serious AEs or discontinuations due to AEs ([3]; whole study): no serious AEs or discontinuations due to AEs
- apixaban clearance lower in Japanese patients compared to the overall population [4]: 15%
- higher exposure corresponding to the lower clearance in Japanese patients [4]: 18%

Reference: PMC6207247 (Clinical Pharmacology : Advances and Applications, 2018)
